Experimental data of several laboratories.
Protocols differ between the studies behind these lines.
Target: Serine/threonine-protein kinase WNK4 (WNK4, Homo sapiens, UniProt Q96J92)

`O=C(Nc1cccnn1)N1CC(C/C=C/c2cncc(Oc3ccc(C(F)(F)F)cn3)n2)C1` gave a remaining binding of 0% (cell-free assay; competition with immobilised ligand; 1 µM).
`O=C(NCCCN1CCOCC1)c1ccc(Nc2ncc(Cl)c(-c3ccc(Cl)s3)n2)cc1` has a remaining binding of 99% (binding; competition with immobilised ligand; 1 µM).
`CCCCN(CCCC)C(=O)CN1C[C@H](c2cc(OC)c3c(c2)OCO3)[C@@H](C(=O)O)[C@@H]1CC(C)(C)CCC` gave a remaining binding of 97.9% (cell-free assay; competition with immobilised ligand; 1 µM).
The remaining binding of `Nc1ncc2c(n1)-c1c([nH]c3ccc(C#CC4CC4)cc13)CCCC2` is reported as 79% (binding; competition with immobilised ligand; 1 µM).
The remaining binding of `O=C(c1ccc(Nc2nccc(-c3cc4ccccc4s3)n2)cc1)N1CCC(N2CCCC2)CC1` is reported as 92% (binding; competition with immobilised ligand; 1 µM).
For `C[C@@H]1CCN(c2nccc(-c3cnn4ncccc34)n2)C1`, the remaining binding was 100% (binding; 1 µM).
With `O=C(Nc1ccc(Oc2ccc(F)cc2)cc1)N1CCc2ncccc2[C@H]1c1ccc(F)cc1` the remaining binding was 85% (cell-free assay; competition with immobilised ligand; 1 µM).
With `N[C@H]1CCN(c2nccc(-c3cnn4ncccc34)n2)C1` the remaining binding was 84% (binding; 1 µM).
`Cc1nc(Cc2cccc(C(F)(F)F)c2)sc1-c1ccc(C(N)=O)nc1` has a remaining binding of 100% (cell-free assay; competition with immobilised ligand; 1 µM).
`CN(c1nccc(-c2cnn3ncccc23)n1)C1CC1` gave a remaining binding of 100% (binding; 1 µM).
`O=C(c1ccc(Nc2ncc(Cl)c(-c3cc4ccccc4s3)n2)cc1)N1CCC(N2CCCC2)CC1` gave a remaining binding of 86% (binding; competition with immobilised ligand; 1 µM).
The remaining binding of `CN(C)c1ncc(F)c(-c2cnn3ncccc23)n1` is reported as 91% (binding; 1 µM).
`O=C(NCC1CCOCC1)c1n[nH]cc1NC(=O)c1c(F)cccc1F` gave a remaining binding of 86% (binding; competition with immobilised ligand; 1 µM).
`COc1ccnn2ncc(-c3ccnc(N(C)C)n3)c12` has a remaining binding of 100% (binding; 1 µM).
`COc1ncc2cc3ccccc3nc2c1C#N` has a remaining binding of 80% (cell-free assay; competition with immobilised ligand; 5 µM).
For `CNC(=O)[C@@H]1CC[C@@H](n2c(-c3ccc4cnccc4c3)nc3ccc(C(=O)NCc4cccc(C(N)=O)c4)cc32)C1`, the remaining binding was 100% (binding; competition with immobilised ligand; 1 µM).
For `C=CC(=O)N1CCC(C(=O)NCC(=O)N2CCN(c3nc(-c4cnc(N)nc4C(F)F)nc(N4CCOCC4)n3)CC2)CC1`, the remaining binding was 92% (binding; competition with immobilised ligand; 1 µM).
With `COc1cccc(CNC(=O)c2nc3scc(COCc4ccc(C(=O)O)cc4)c3c(=O)[nH]2)c1` the remaining binding was 100% (cell-free assay; competition with immobilised ligand; 1 µM).
With `c1cncc(-c2cccc(Nc3nccc(NC4CCCCC4)n3)c2)c1` the remaining binding was 100% (binding; competition with immobilised ligand; 10 µM).
With `CC1CCCN1c1nccc(-c2cnn3ncccc23)n1` (stereo not drawn) the remaining binding was 100% (binding; 1 µM).
For `CC(=O)N1CCC(c2ccc(C(=O)NC(=N)N)cc2C(F)(F)F)CC1`, the remaining binding was 100% (cell-free assay; competition with immobilised ligand; 1 µM).
